Data published in ChEMBL document CHEMBL1287688 (Bioorg Med Chem, 2010).

Tests used:
[1] = Selectivity ratio of Ki for guinea pig sigma1 receptor to Ki for human recombinant NR1a/NR2B receptor
[2] = target: T1, Glutamate NMDA receptor; GRIN1/GRIN2B (Homo sapiens, UniProt Q05586+Q13224); assay: Displacement of [3H]ifenprodil from human recombinant NR1-1a/NR2B receptor expressed in mouse L(tk-) cells after 120 mins by scintillation counting; type: cell-based
[3] = target: Sigma non-opioid intracellular receptor 1 (Cavia porcellus, UniProt Q60492); assay: Displacement of [3H](+)-pentazocine from sigma1 receptor guinea pig brain after 180 mins scintillation counting
[4] = Displacement of [3H]di-o-tolylguanidine from sigma2 receptor rat liver membranes after 180 mins scintillation counting; type: cell membranes, Membrane
[5] = target: T1, Glutamate NMDA receptor; GRIN1/GRIN2B; assay: Antagonist activity at human recombinant NR1-1a/NR2B receptor expressed in mouse L(tk-) cells assessed as inhibition of (S)-glutamate/glycine-stimulated excitotoxicity treated 30 mins before (S)-glutamate/glycine challenge measured after 4 hrs by LDH release assay; type: functional, cell-based
How it was run: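 L13-E6 mouse L(tk-) cells stably expressing NR1-1a/NR2B; compounds (1 nM-10 µM, in DMSO) preincubated 30 min, then (S)-glutamate plus glycine (10 µM each) added, 4 h further incubation. LDH in supernatant measured; 0% = no agonist with 100 µM ketamine, 100% = glutamate/glycine without ketamine. At least three experiments, six replicates per concentration; IC50 calculated from curves.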

[6] = Half life in rat liver microsomes; type: ADME, Microsome
How it was run: (§1)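 Test article incubated with liver microsomes prepared from mouse, rat and human; half-life determined.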

Mus musculus [7] = assay: Toxicity in mouse assessed as unusual reactions at 1 to 100 mg/kg, ip after 24 hrs; type: organism-based; design: dose 1-100 mg/kg, route intraperitoneal; settings: in vivo
How it was run: (§2)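 Mice (Irwin test) received increasing intraperitoneal doses of 1-100 mg/kg body weight. Behaviour was then observed for 24 h.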

[8] = target: T2, Amine oxidase [flavin-containing] B (Homo sapiens, UniProt P27338); assay: Displacement of radiolabeled kynuramine from MAO-B at 1 to 3 uM
T2 sequence (P27338 whole entry): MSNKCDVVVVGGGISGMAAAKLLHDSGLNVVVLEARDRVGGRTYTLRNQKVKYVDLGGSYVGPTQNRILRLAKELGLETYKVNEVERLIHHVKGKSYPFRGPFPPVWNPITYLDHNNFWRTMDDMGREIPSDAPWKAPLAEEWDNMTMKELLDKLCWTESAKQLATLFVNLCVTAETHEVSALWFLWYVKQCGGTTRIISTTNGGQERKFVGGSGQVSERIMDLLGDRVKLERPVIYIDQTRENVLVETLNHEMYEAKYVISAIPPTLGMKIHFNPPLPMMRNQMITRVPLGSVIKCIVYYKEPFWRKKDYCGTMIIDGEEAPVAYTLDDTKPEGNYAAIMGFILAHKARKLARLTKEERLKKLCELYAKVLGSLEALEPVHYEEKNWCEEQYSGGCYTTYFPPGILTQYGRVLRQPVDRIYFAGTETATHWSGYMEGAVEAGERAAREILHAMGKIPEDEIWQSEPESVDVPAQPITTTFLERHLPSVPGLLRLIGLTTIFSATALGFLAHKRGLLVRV
How it was run: (§3)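 Broad radioligand competition screen against more than 100 receptors, transporters and enzymes, with test concentrations of 1-3 µM. Targets and radioligands are listed only in supplementary data. hERG IC50 was estimated.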

Mus musculus [9] = assay: Toxicity in mouse assessed as diarrhea at 100 mg/kg, ip after 30 mins; type: organism-based; design: dose 100 mg/kg, route intraperitoneal; settings: in vivo, 0.5 h; how it was run: as §2
[10] = target: T3, Amine oxidase [flavin-containing] A (Homo sapiens, UniProt P21397); assay: Displacement of radiolabeled kynuramine from MAO-A at 1 to 3 uM; how it was run: as §3
T3 sequence (P21397 whole entry): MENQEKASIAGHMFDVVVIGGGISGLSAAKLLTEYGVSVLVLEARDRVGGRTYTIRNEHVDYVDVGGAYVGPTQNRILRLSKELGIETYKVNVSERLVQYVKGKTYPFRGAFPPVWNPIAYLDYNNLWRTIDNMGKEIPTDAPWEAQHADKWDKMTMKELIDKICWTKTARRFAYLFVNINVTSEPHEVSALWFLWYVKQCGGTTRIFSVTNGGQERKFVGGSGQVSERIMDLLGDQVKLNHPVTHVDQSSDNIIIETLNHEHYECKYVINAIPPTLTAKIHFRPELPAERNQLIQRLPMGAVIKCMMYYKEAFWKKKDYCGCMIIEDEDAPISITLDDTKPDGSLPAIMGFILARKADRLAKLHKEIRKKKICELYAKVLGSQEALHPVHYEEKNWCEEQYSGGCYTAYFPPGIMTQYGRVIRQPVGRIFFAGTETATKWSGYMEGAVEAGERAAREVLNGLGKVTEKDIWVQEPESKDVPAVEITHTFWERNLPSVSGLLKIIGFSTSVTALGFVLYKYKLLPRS

[11] = target: T4, UDP-glucuronosyltransferase 1A1 (Homo sapiens, UniProt P22309); assay: Displacement of radiolabeled scopoletin from UGT1A1 at 1 to 3 uM; how it was run: as §3
T4 sequence (P22309 whole entry): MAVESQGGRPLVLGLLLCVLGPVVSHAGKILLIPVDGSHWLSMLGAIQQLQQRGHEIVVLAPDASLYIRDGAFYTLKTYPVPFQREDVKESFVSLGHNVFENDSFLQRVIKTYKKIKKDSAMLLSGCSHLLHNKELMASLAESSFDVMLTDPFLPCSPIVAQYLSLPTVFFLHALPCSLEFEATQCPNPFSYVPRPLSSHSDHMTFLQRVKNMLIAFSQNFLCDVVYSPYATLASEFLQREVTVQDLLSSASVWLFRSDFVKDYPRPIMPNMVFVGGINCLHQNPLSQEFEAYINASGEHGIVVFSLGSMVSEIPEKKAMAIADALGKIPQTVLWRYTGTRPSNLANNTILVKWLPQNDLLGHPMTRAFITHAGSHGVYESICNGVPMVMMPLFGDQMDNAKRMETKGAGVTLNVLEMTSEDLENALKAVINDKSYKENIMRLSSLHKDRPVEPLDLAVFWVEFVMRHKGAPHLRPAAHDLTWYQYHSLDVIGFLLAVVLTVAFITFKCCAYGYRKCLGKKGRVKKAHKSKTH

[12] = Half life in human liver microsomes; type: ADME, Microsome; how it was run: as §1
[13] = Half life in mouse liver microsomes; type: ADME, Microsome; how it was run: as §1

Sequence of Sigma non-opioid intracellular receptor 1 (Q60492 whole entry): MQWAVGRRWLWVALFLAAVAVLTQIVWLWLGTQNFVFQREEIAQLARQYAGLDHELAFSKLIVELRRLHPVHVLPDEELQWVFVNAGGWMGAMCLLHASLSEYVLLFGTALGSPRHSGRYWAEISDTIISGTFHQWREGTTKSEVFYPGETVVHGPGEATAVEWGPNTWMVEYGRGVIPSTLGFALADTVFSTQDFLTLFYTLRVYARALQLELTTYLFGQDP
T1 sequence (Q13224 whole entry, other chains not shown): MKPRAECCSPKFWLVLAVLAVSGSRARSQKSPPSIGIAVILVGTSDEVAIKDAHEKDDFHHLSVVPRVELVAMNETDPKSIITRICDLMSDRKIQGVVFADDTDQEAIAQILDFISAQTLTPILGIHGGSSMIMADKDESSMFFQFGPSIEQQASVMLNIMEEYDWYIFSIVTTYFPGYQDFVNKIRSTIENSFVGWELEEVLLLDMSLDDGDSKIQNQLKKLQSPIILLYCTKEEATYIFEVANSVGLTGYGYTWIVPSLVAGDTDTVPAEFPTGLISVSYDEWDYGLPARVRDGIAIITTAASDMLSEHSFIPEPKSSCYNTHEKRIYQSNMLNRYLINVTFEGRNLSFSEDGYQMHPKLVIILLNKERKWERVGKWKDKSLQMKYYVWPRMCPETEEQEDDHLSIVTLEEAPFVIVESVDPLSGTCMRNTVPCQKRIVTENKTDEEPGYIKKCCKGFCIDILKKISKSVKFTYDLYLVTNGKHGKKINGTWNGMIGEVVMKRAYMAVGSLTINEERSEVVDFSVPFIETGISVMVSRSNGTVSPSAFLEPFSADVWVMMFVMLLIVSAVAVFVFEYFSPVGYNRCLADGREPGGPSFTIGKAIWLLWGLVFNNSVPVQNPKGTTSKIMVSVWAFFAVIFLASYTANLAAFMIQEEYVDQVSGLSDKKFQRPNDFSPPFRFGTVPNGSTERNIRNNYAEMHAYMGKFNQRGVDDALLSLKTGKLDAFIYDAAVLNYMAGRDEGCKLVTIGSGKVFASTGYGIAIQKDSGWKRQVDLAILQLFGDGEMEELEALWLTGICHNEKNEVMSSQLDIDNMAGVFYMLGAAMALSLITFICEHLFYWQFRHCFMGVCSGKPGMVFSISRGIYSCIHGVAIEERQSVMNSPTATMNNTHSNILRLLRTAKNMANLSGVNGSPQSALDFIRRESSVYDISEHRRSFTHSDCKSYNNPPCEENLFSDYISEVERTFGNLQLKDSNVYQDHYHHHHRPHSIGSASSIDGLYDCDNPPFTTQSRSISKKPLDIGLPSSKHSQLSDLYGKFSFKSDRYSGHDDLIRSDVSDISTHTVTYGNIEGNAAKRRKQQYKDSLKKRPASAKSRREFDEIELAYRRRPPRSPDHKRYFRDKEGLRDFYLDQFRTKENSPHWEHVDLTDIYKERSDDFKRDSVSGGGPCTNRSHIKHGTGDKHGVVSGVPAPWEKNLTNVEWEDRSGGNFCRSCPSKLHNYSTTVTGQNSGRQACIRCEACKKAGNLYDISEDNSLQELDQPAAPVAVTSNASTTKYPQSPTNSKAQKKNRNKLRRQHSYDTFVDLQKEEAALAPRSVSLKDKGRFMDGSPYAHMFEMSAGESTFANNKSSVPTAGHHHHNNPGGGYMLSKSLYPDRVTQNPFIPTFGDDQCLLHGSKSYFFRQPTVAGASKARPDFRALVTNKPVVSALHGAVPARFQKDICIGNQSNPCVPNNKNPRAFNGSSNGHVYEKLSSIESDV

SMILES | Ki [2] [nM] | Ki [3] [nM] | Ki [4] [nM] | other results
OC1CN([C@H]2CC[C@@H](c3ccccc3)CC2)CCc2cc(OCc3ccccc3)ccc21 (some centres not stated) | 139 | 10 | 311 | Ratio Ki [1]: 14
OC1CN([C@H]2CC[C@H](c3ccccc3)CC2)CCc2cc(OCc3ccccc3)ccc21 (some centres not stated) | 388 | 386 | > 1000 | 
COc1ccc2c(c1)CCN(CCCCc1ccccc1)CC2O (configuration not stated) | 5.4 |  | 554 | IC50 [5]: 360 nM
OC1CN(Cc2ccc(N3CCCCC3)cc2)CCc2cc(OCc3ccccc3)ccc21 (racemic) | 1310 | 604 | 6430 | 
CC(C)(C)c1ccc(C(=O)CCCN2CCc3cc(OCc4ccccc4)ccc3C(O)C2)cc1 (racemic) | 644 | > 1000 | > 1000 | 
COc1ccc(C(=O)CCCN2CCc3cc(OCc4ccccc4)ccc3C(O)C2)cc1 (racemic) | > 1000 | > 1000 | 4500 | 
O=C(CCCN1CCc2cc(OCc3ccccc3)ccc2C(O)C1)c1ccc(F)cc1 (racemic) | 151 | 293 | 1050 | 
Oc1ccc2c(c1)CCN(CCCCc1ccccc1)CC2O (racemic) | 14 |  | 18000 | half-life [6]: < 3 min; Activity (Mus musculus [7]): Non-toxic; Activity [8]: Not Active; Activity (Mus musculus [9]): Toxic; Activity [10]: Not Active; IC50 [5]: 18.4 nM; Activity [11]: Not Active; half-life [12]: 21 min; half-life [13]: 28 min
Oc1ccc2c(c1)CCN(CCCOc1ccccc1)CC2O (racemic) | 20 | 170 | 5.9 | 
O=S(=O)(CCCN1CCc2cc(O)ccc2C(O)C1)c1ccccc1 (racemic) | > 1000 | > 1000 | 653 | 
CN(Cc1ccccc1)C(=O)CN1CCc2cc(O)ccc2C(O)C1 (racemic) | > 1000 |  | 1580 | 
Oc1ccc2c(c1)CCN(C1CCC3(CC1)OCCO3)CC2O (racemic) | > 1000 | > 1000 | 658 | 
Oc1ccc2c(c1)CCN([C@H]1CO[C@H](c3ccccc3)OC1)CC2O (mixture of isomers) | > 1000 | > 1000 | > 1000 | 
O=C(c1ccccc1)N1CCC(N2CCc3cc(O)ccc3C(O)C2)CC1 (racemic) | 204 | > 1000 | 98 | 
Oc1ccc2c(c1)CCN([C@H]1CC[C@@H](c3ccccc3)CC1)CC2O (mixture of isomers) | 3.3 | 123 | 8.6 | IC50 [5]: 12100 nM
Oc1ccc2c(c1)CCN([C@H]1CC[C@H](c3ccccc3)CC1)CC2O (mixture of isomers) | 9 | 200 | 8.9 | 

SMILES | Ki [2] [nM] | Ki [3] [nM] | Ki [4] [nM] | other results
O=C(CCCN1CCc2cc(O)ccc2C(O)C1)c1ccc(F)cc1 (racemic) | 36 | 1050 | 33 | 
OC1CN(CCCCc2ccccc2)CCc2cc(OCc3ccccc3)ccc21 (racemic) | 187 |  | 1050 | 
OC1CN(CCCOc2ccccc2)CCc2cc(OCc3ccccc3)ccc21 (racemic) | 93 | 193 | 945 | 
OC1CN(CCCSc2ccccc2)CCc2cc(OCc3ccccc3)ccc21 (racemic) | 41 |  | 653 | 
O=S(=O)(CCCN1CCc2cc(OCc3ccccc3)ccc2C(O)C1)c1ccccc1 (racemic) | 37 |  | 3040 | 
CC1(C)COC(CCCN2CCc3cc(OCc4ccccc4)ccc3C(O)C2)(c2ccc(C(C)(C)C)cc2)OC1 (racemic) | > 1000 | > 1000 | 900 | 
COc1ccc(C2(CCCN3CCc4cc(OCc5ccccc5)ccc4C(O)C3)OCC(C)(C)CO2)cc1 (racemic) | 661 | > 1000 | > 1000 | 
CC1(C)COC(CCCN2CCc3cc(OCc4ccccc4)ccc3C(O)C2)(c2ccc(F)cc2)OC1 (racemic) | 1420 | > 1000 | > 1000 | 
OC1CN(Cc2cccc(-c3ccccc3)c2)CCc2cc(OCc3ccccc3)ccc21 (racemic) | 1210 | > 1000 | > 1000 | 
CN(Cc1ccccc1)C(=O)CN1CCc2cc(OCc3ccccc3)ccc2C(O)C1 (racemic) | 377 | > 1000 | 2960 | 
OC1CN(C2CCC3(CC2)OCCO3)CCc2cc(OCc3ccccc3)ccc21 (racemic) | 1120 |  | 753 | 
OC1CN(C2COC(c3ccccc3)OC2)CCc2cc(OCc3ccccc3)ccc21 (racemic) | 1000 | 186 | > 1000 | 
O=C(c1ccccc1)N1CCC(N2CCc3cc(OCc4ccccc4)ccc3C(O)C2)CC1 (racemic) | > 1000 | > 1000 | > 1000 | 
OC(CN1CCC(Cc2ccc(F)cc2)CC1)c1ccc(Cl)cc1 (configuration not stated) [ELIPRODIL] | 13 |  |  | 
CC(C(O)c1ccc(O)cc1)N1CCC(Cc2ccccc2)CC1 (configuration not stated) [IFENPRODIL] |  |  |  | half-life [6]: < 1 min; half-life [12]: 5 min; half-life [13]: < 5 min
